Laboratory results from ChEMBL document CHEMBL3758162, “Synthesis, biological characterization and molecular modeling insights of spirochromanes as potent HDAC inhibitors” (Eur J Med Chem, 2016).

Assays:
Histone deacetylase 2 [1] = target: T1, Histone deacetylase 2 (Homo sapiens, UniProt Q92769); test: Inhibition of recombinant human HDAC2 after 15 mins by fluorescence assay
In short: (§1)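 Recombinant human HDAC2, 3 or 6 (20, 6 and […] respectively) diluted in assay buffer with inhibitor and 25 µM fluorogenic acetyl-lysine substrate; 15 min at room temperature, then developer 10 min; fluorescence read. Concentration–inhibition data fitted by non-linear regression to give IC50; replicates n≥2, mean shown.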

CYP1A2 = target: T2, CYP1A2 (Homo sapiens, UniProt P05177); test: Inhibition of human CYP1A2 using 3-cyano-7-ethoxycoumarin as substrate at 10 uM after 15 mins by fluorimetric analysis; assay type: ADME; conditions: probe 3-cyano-7-ethoxycoumarin
T2 sequence (P05177 whole entry): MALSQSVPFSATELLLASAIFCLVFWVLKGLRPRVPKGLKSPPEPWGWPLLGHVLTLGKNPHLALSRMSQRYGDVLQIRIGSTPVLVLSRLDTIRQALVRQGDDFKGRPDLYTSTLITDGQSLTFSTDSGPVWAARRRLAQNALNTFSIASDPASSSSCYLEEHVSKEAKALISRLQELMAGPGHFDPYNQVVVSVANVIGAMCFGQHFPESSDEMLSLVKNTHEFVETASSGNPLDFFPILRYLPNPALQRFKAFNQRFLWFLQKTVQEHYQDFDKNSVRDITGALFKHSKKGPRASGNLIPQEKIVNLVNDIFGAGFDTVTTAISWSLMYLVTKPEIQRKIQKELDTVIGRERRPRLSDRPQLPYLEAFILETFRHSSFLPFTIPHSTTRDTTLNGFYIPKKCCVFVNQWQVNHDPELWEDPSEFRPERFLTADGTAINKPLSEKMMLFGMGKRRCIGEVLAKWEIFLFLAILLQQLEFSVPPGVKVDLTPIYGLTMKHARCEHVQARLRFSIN
In short: (§2)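 Test compounds at 10 µM in potassium phosphate buffer pH 7.4 with NADPH regenerating system (final 1.3 mM NADP⁺, 3.3 mM glucose 6-phosphate, 0.4 U/ml G6PDH); reaction started at 37 °C by adding Supersomes isoenzyme plus substrate. Enzyme and substrate amounts: CYP1A2 0.5 pmol, 5 µM CEC; CYP2C19 0.5 pmol, 25 µM CEC; CYP3A4 1 pmol, 50 µM BFC; CYP2D6 1.5 pmol, 1.5 µM AMMC. Stopped with acetonitrile/Tris base; fluorescence read; % inhibition versus enzyme without inhibitor; n≥2, mean.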

CYP3A4 = CYP3A4 (Homo sapiens, UniProt P08684); test: Inhibition of human CYP3A4 using 7-benzyloxy-4-(trifluoromethyl)-coumarin as substrate at 10 uM after 30 mins by fluorimetric analysis; assay type: ADME; conditions: probe 7-benzyloxy-4-(trifluoromethyl)-coumarin; in short: as §2
Histone deacetylase 3 [2] = target: T3, Histone deacetylase 3 (Homo sapiens, UniProt O15379); test: Inhibition of recombinant human HDAC3 after 15 mins by fluorescence assay; in short: as §1
[3] = (§3) Metabolic stability in human liver microsomes assessed as compound remaining at 1 uM preincubated for 10 mins measured after 30 mins by LC-MS/MS analysis; assay type: ADME; conditions: liver microsomes, read-out: Stability
In short: (§4)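 Compound at 1 µM pre-incubated 10 min at 37 °C in potassium phosphate buffer pH 7.4 with 0.5 mg/mL mouse or human hepatic microsomes. Parent quantified by LC-MS/MS (ESI+, MRM, verapamil internal standard). % remaining = peak area at 30 min / area at 0 min × 100; n≥2, mean.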

CYP2C19 = CYP2C19 (Homo sapiens, UniProt P33261); test: Inhibition of human CYP2C19 using 3-cyano-7-ethoxycoumarin as substrate at 10 uM after 30 mins by fluorimetric analysis; assay type: ADME; conditions: probe 3-cyano-7-ethoxycoumarin; in short: as §2
[4] = Metabolic stability in mouse liver microsomes assessed as compound remaining at 1 uM preincubated for 10 mins measured after 30 mins by LC-MS/MS analysis; assay type: ADME; conditions: for remaining at 0.5 h, 1 µM: liver microsomes, read-out: Stability; in short: as §4
CYP2D6 = CYP2D6 (Homo sapiens, UniProt P10635); test: Inhibition of human CYP2D6 using 3-[2-(N,N-diethyl-N-methylamino)ethyl]-7-methoxy-4-methylcoumarin as substrate at 10 uM after 30 mins by fluorimetric analysis; assay type: ADME; in short: as §2
[5] = target: T4, Protein deacetylase HDAC6 (Homo sapiens, UniProt Q9UBN7); test: Inhibition of recombinant human HDAC6 after 15 mins by fluorescence assay; in short: as §1
T4 sequence (Q9UBN7 whole entry): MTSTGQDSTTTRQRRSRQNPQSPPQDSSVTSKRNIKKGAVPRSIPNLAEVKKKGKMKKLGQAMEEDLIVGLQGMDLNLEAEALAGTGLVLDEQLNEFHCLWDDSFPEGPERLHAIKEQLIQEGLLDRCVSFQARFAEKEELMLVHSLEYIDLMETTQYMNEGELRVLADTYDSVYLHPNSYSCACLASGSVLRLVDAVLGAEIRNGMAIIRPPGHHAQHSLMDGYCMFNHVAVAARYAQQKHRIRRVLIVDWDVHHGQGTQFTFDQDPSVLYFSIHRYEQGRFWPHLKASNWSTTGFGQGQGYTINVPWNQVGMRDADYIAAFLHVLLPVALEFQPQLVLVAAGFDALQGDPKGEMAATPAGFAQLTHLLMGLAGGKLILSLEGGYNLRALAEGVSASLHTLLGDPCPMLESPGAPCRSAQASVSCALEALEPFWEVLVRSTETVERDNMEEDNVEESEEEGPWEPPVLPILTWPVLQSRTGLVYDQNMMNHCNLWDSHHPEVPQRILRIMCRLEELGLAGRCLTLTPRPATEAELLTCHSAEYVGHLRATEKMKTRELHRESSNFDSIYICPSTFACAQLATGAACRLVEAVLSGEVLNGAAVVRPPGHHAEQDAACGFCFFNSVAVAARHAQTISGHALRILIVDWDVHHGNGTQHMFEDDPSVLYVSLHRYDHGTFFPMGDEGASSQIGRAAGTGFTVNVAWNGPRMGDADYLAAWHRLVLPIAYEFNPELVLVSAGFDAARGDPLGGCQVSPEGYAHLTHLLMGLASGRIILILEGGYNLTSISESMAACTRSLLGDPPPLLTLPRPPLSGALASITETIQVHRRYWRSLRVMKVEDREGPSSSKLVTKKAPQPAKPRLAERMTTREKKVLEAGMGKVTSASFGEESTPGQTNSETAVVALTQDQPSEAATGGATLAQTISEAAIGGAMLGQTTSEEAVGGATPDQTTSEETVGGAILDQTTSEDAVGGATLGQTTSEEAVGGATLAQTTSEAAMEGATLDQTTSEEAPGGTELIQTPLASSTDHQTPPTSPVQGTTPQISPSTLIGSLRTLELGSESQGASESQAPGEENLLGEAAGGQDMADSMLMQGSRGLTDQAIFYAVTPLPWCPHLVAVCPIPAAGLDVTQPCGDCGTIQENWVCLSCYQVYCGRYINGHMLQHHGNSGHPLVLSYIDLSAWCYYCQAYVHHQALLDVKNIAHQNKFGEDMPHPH

[6] = Antiproliferative activity against human HCT116 cells assessed as cell viability after 72 hrs by CellTitre-Glo luminescent assay; assay type: functional, cell-based, HCT-116
Histone deacetylase = test: Inhibition of HDAC in human HeLa cells nuclear extract using Fluor de lys as substrate after 15 mins by fluorometric analysis; assay type: cell-based
[7] = Solubility of the compound at pH 4.5; assay type: physicochemical; conditions: buffer
K562 = test: Antiproliferative activity against human K562 cells assessed as cell viability after 72 hrs by CellTitre-Glo luminescent assay; assay type: functional, cell-based
A549 = test: Antiproliferative activity against human A549 cells assessed as cell viability after 72 hrs by CellTitre-Glo luminescent assay; assay type: functional, cell-based
Histone deacetylase 3 [8] = target: T3, Histone deacetylase 3; test: Inhibition of HDAC3 (unknown origin)
[9] = target: T4, Protein deacetylase HDAC6; test: Inhibition of HDAC6 (unknown origin)
Histone deacetylase 2 [10] = target: T1, Histone deacetylase 2; test: Inhibition of HDAC2 (unknown origin)
Liver microsome = test: as §3; assay type: ADME; conditions: microsomes, 0.5 h, 1 µM; in short: as §4

Chain of CYP2D6 (P10635 whole entry): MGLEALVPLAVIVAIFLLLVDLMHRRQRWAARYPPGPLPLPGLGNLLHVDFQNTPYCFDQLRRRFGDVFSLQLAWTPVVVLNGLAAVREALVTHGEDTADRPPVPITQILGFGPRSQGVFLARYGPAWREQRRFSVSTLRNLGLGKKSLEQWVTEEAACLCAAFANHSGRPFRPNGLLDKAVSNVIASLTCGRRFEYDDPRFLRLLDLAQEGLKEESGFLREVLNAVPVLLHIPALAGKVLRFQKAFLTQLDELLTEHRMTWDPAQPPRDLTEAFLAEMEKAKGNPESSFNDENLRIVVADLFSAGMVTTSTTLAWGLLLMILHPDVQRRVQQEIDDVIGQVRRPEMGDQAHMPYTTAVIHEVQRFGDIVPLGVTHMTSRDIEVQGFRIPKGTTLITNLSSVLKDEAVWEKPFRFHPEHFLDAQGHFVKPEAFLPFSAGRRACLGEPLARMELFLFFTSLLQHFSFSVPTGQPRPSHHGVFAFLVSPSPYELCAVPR
T1 sequence (Q92769 whole entry): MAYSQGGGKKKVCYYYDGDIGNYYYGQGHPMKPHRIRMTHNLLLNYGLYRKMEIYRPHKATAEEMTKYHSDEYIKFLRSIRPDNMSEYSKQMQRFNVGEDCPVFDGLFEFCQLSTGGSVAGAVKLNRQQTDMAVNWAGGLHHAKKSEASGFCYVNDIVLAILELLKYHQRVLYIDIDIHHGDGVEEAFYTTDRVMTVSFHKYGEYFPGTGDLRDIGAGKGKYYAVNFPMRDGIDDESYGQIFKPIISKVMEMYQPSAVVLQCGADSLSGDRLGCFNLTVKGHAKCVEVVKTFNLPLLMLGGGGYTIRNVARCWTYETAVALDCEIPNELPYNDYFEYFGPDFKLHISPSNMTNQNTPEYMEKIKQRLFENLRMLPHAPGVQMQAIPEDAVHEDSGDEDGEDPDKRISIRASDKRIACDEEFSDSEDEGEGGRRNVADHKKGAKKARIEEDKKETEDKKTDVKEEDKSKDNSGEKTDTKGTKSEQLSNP
Chain of CYP3A4 (P08684 whole entry): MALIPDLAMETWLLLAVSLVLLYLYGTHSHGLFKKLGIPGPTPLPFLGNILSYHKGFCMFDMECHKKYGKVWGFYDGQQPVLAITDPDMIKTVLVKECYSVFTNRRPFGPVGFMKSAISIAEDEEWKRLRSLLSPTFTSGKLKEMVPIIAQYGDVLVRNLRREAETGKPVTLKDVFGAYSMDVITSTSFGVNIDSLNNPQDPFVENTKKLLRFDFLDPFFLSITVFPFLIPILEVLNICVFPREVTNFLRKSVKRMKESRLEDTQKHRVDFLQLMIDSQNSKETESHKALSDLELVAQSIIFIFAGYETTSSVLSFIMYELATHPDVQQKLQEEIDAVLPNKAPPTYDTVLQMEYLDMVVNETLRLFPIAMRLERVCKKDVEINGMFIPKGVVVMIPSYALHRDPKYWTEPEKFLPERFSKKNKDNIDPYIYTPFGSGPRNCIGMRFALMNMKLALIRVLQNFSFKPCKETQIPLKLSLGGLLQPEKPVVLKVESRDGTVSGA
T3 sequence (O15379 whole entry): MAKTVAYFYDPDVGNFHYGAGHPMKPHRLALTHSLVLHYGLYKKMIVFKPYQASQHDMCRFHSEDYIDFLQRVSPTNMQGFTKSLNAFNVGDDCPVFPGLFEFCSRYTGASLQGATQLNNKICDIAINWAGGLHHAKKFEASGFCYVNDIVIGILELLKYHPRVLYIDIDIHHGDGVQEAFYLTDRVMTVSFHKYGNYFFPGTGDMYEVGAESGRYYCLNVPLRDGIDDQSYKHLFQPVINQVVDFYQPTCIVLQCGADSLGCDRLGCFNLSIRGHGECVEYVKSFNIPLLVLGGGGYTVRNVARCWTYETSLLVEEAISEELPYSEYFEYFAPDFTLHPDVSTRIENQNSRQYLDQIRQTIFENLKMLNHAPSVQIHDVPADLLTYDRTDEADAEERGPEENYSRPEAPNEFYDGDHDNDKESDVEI
Chain of CYP2C19 (P33261 whole entry): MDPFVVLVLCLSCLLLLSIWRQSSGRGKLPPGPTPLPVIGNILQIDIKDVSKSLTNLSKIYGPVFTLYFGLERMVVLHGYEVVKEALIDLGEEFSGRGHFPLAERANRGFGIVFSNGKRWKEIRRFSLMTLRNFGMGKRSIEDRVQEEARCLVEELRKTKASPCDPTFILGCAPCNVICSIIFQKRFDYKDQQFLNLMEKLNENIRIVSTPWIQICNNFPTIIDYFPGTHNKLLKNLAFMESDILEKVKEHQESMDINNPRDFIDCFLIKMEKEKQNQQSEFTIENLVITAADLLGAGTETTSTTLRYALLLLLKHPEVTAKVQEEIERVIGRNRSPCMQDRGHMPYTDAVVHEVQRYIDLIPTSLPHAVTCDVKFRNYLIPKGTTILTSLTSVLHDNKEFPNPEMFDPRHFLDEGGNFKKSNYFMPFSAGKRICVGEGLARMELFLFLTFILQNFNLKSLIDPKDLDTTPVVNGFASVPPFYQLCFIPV

O=C(/C=C/c1ccc2c(c1)C(=O)CC1(CCN(Cc3ccc(F)cc3)CC1)O2)NO
IC50 (Histone deacetylase 2 [1]): 320 nM | inhibition at 0.25 h, 10 µM (CYP1A2): 5% | inhibition at 0.5 h, 10 µM (CYP3A4): 34% | IC50 (Histone deacetylase 3 [2]): 92 nM | remaining at 0.5 h, 1 µM [3]: 63% | inhibition at 0.5 h, 10 µM (CYP2C19): 61% | remaining at 0.5 h, 1 µM [4]: 47% | inhibition at 0.5 h, 10 µM (CYP2D6): 43%

O=C(/C=C/c1ccc2c(c1)C(=O)CC1(CCN(CCc3ccccc3)CC1)O2)NO
IC50 (Histone deacetylase 2 [1]): 199 nM | inhibition at 0.25 h, 10 µM (CYP1A2): 13% | inhibition at 0.5 h, 10 µM (CYP3A4): 40% | remaining at 0.5 h, 1 µM [3]: 66% | inhibition at 0.5 h, 10 µM (CYP2C19): 42% | IC50 [5]: 138 nM | remaining at 0.5 h, 1 µM [4]: 57% | inhibition at 0.5 h, 10 µM (CYP2D6): 41%

CN1CCCC2(CC(=O)c3cc(/C=C/C(=O)NO)ccc3O2)C1 (racemic)
inhibition at 0.25 h, 10 µM (CYP1A2): 5% | IC50 ([6]; Homo sapiens, HCT-116, 72 h): 63 nM | IC50 (Histone deacetylase): 237 nM | inhibition at 0.5 h, 10 µM (CYP3A4): 51% | remaining at 0.5 h, 1 µM [3]: 42% | solubility [7]: > 500 µM | inhibition at 0.5 h, 10 µM (CYP2C19): 12% | IC50 (K562; Homo sapiens, K562, 72 h): 56 nM | IC50 (A549; Homo sapiens, A549, 72 h): 103 nM | remaining at 0.5 h, 1 µM [4]: 72% | inhibition at 0.5 h, 10 µM (CYP2D6): 14%

O=C(/C=C/c1ccc2c(c1)C(=O)CC1(CCCN(CCc3ccccc3)CC1)O2)NO (racemic)
inhibition at 0.25 h, 10 µM (CYP1A2): 5% | IC50 ([6]; Homo sapiens, HCT-116, 72 h): 62 nM | IC50 (Histone deacetylase): 56 nM | inhibition at 0.5 h, 10 µM (CYP3A4): 41% | remaining at 0.5 h, 1 µM [3]: 27% | solubility [7]: > 500 µM | inhibition at 0.5 h, 10 µM (CYP2C19): 81% | IC50 (K562; Homo sapiens, K562, 72 h): 188 nM | IC50 (A549; Homo sapiens, A549, 72 h): 184 nM | remaining at 0.5 h, 1 µM [4]: 39% | inhibition at 0.5 h, 10 µM (CYP2D6): 52%

O=C(/C=C/c1ccc2c(c1)C(=O)CC1(CCN(Cc3ccccc3)C1)O2)NO (racemic)
inhibition at 0.25 h, 10 µM (CYP1A2): 5% | IC50 (Histone deacetylase 3 [8]): 28 nM | IC50 ([6]; Homo sapiens, HCT-116, 72 h): 72 nM | IC50 [9]: 123 nM | IC50 (Histone deacetylase): 52 nM | inhibition at 0.5 h, 10 µM (CYP3A4): 69% | IC50 (Histone deacetylase 2 [10]): 82 nM | Stability (Liver microsome): 24% | solubility [7]: > 500 µM | inhibition at 0.5 h, 10 µM (CYP2C19): 39% | IC50 (K562; k562): 271 nM | IC50 (A549; Homo sapiens, A549, 72 h): 389 nM | remaining at 0.5 h, 1 µM [4]: 27% | inhibition at 0.5 h, 10 µM (CYP2D6): 70%

CN1CCCC2(CC1)CC(=O)c1cc(/C=C/C(=O)NO)ccc1O2 (racemic)
inhibition at 0.25 h, 10 µM (CYP1A2): 5% | IC50 ([6]; Homo sapiens, HCT-116, 72 h): 98 nM | IC50 (Histone deacetylase): 114 nM | inhibition at 0.5 h, 10 µM (CYP3A4): 12% | remaining at 0.5 h, 1 µM [3]: 79% | solubility [7]: > 500 µM | inhibition at 0.5 h, 10 µM (CYP2C19): 9% | IC50 (K562; Homo sapiens, K562, 72 h): 329 nM | IC50 (A549; Homo sapiens, A549, 72 h): 534 nM | remaining at 0.5 h, 1 µM [4]: 62% | inhibition at 0.5 h, 10 µM (CYP2D6): 5%

O=C(/C=C/c1ccc2c(c1)C(=O)CC1(CCCN(Cc3ccccc3)CC1)O2)NO (racemic)
IC50 (Histone deacetylase 3 [8]): 30 nM | IC50 ([6]; Homo sapiens, HCT-116, 72 h): 47 nM | IC50 [9]: 151 nM | IC50 (Histone deacetylase): 73 nM | IC50 (Histone deacetylase 2 [10]): 72 nM | remaining at 0.5 h, 1 µM [3]: 19% | IC50 (K562; Homo sapiens, K562, 72 h): 162 nM | IC50 (A549; Homo sapiens, A549, 72 h): 371 nM | remaining at 0.5 h, 1 µM [4]: 25%

O=C(/C=C/c1ccc2c(c1)C(=O)CC1(CCN(Cc3ccccc3)C1)O2)NO (single isomer, unassigned; (-))
IC50 ([6]; hct-116): 66 nM | IC50 (Histone deacetylase): 26 nM | Stability (Liver microsome): 23% | IC50 (K562; k562): 119 nM | IC50 (A549; a549): 332 nM | Stability ([4]; microsomes, 0.5 h, 1 µM): 19%

O=C(/C=C/c1ccc2c(c1)C(=O)CC1(CCN(Cc3ccccc3)C1)O2)NO (stereo in doubt; 32j)
IC50 ([6]; hct-116): 71 nM | IC50 (Histone deacetylase): 37 nM | Stability (Liver microsome): 11% | IC50 (K562; k562): 130 nM | IC50 (A549; a549): 303 nM
